One data set deals with Hepatitis B virus. The data set can be described thus: Antiviral activity against HBV infected in human HepG2.2.15 cells assessed as inhibition of viral DNA replication. The data set is classed as functional, organism-based, HepG2 2.2.15. The method, boiled down:
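HepG2.2.15 cells, which secrete virus-like particles. Reference anti-HBV agents were run as positive controls. IC50 is the mean of three experiments. A compound with no activity at its maximum nontoxic concentration was scored as not active.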

Data set [1] can be described thus: Cytotoxicity against human HepG2(2.2.15) cells. The format is cell-based. In outline: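 Viability of HepG2.2.15 cells was read after 48 h of compound exposure. Cytotoxic IC50 is the mean of three experiments.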
Data set [2] can be described thus: Therapeutic index, ratio of IC50 for human HepG2(2.2.15) cells to IC50 for HBV. The format is cell-based. The conditions noted are these: read-out: Ratio IC50.
Where [3] appears, read: Hepatitis B virus, HepG2 2.2.15, read-out: IC50.

As a reminder, the IC50 is the concentration at which inhibition is half-maximal. For `O=C1CCCC2=C1C(c1ccc(F)cc1Cl)N=C(c1ccco1)N2` (centres undefined), the IC50 result in the data set on Hepatitis B virus (hepg2 2.2.15) is “Not Active”; in data set [1], 717 µM.

For `CC1(C)CC(=O)C2=C(C1)NC(c1cccnc1)=NC2c1ccc(F)cc1Cl` (centres undefined), the IC50 worked out at 0.44 µM in the data set with Hepatitis B virus (setting [3]) and 624 µM in data set [1]. Moreover, in data set [2], the selectivity ratio is 1420.

For the molecule `CC1(C)CC(=O)C2=C(C1)NC(c1cccnc1)=NC2c1ccccc1Cl` (centres undefined), the IC50 in the data set on Hepatitis B virus (setting [3]) was 26.2 µM; in data set [1], 67.3 µM. Further, the selectivity ratio in data set [2] is 2.56.

Turning to `O=C1CCCC2=C1C(c1ccccc1)N=C(c1ccccn1)N2` (centres undefined), the IC50 in the data set with Hepatitis B virus (setting [3]) worked out at 6.6 µM; in data set [1] it was 571 µM. Also, the selectivity ratio in data set [2] was determined as 86.6.

With `O=C1CCCC2=C1C(c1ccccc1)N=C(c1cccnc1)N2` (centres undefined), the IC50 result in the data set on Hepatitis B virus (hepg2 2.2.15) is “Not Active”; in data set [1], 369 µM.

In the case of `O=C1CCCC2=C1C(c1ccc(F)cc1Cl)N=C(c1nccs1)N2` (centres undefined), the IC50 in the data set on Hepatitis B virus (setting [3]) was 8.75 µM; in data set [1], 47.7 µM. The selectivity ratio in data set [2] was determined as 5.73.

For `O=C1CCCC2=C1C(c1ccc(F)cc1Cl)N=C(c1cnccn1)N2` (centres undefined), the IC50 stood at 2.3 µM in the data set with Hepatitis B virus (setting [3]) and 777 µM in data set [1]. The selectivity ratio in data set [2] is 338.

As to `CC1(C)CC(=O)C2=C(C1)NC(c1c(F)cc(F)cc1F)=NC2c1ccc(F)cc1Cl` (centres undefined), the IC50 result with Hepatitis B virus (hepg2 2.2.15) was “Not Active”; in data set [1], 5.6 µM.

In the case of `O=C1CCCC2=C1C(c1ccc(F)cc1)N=C(c1ccccn1)N2` (centres undefined), the IC50 result with Hepatitis B virus (hepg2 2.2.15) is “Not Active”; in data set [1] it was 516 µM.

On to `O=C1CCCC2=C1C(c1ccc(F)cc1Cl)N=C(c1cccnc1)N2` (centres undefined), for which the values for the IC50 (in the data set on Hepatitis B virus (setting [3]); in data set [1]) were 25.1 µM and 82.8 µM, respectively.

Turning to `CC1(C)CC(=O)C2=C(C1)NC(c1ccncc1)=NC2c1ccc(F)cc1Cl` (centres undefined), the IC50 in the data set with Hepatitis B virus (setting [3]) was found to be 4.92 µM; in data set [1], 135 µM. The selectivity ratio in data set [2] came out at 27.3.

As for `O=C1CCCC2=C1C(c1ccc(F)cc1Cl)N=C(c1ncccc1F)N2` (centres undefined), the figures for the IC50 (with Hepatitis B virus (setting [3]); in data set [1]) were 1.1 µM and 1370 µM, respectively. In data set [2], the selectivity ratio is 1240.

For `O=C1CCCC2=C1C(c1ccc(F)cc1Cl)N=C(c1c(F)cc(F)cc1F)N2` (centres undefined), the results for the IC50 entry (with Hepatitis B virus (hepg2 2.2.15); in data set [1]) were “Not Active” and 123 µM, respectively.

For `CC1(C)CC(=O)C2=C(C1)NC(c1cccnc1)=NC2c1ccc(F)cc1` (centres undefined), the results for the IC50 (in the data set on Hepatitis B virus (setting [3]); in data set [1]) were 25.3 µM and 145 µM, respectively. In data set [2], the selectivity ratio was found to be 5.73.

`O=C1CCCC2=C1C(c1ccccc1Cl)N=C(c1cnccn1)N2` (centres undefined): the IC50 result with Hepatitis B virus (hepg2 2.2.15) was “Not Active”; in data set [1], 1470 µM.

`CC1(C)CC(=O)C2=C(C1)NC(c1ncc(F)cc1F)=NC2c1ccc(F)cc1Cl` (centres undefined): the IC50 in the data set on Hepatitis B virus (setting [3]) was determined as 1.05 µM; in data set [1], 41.2 µM. The selectivity ratio in data set [2] was 39.2.

`CC1(C)CC(=O)C2=C(C1)NC(c1nccs1)=NC2c1ccc(F)cc1Cl` (centres undefined): the IC50 is 3.12 µM with Hepatitis B virus (setting [3]) and 57 µM in data set [1]. Also, the selectivity ratio in data set [2] stood at 19.2.

On to `CC1(C)CC(=O)C2=C(C1)NC(c1cnccn1)=NC2c1ccccc1Cl` (centres undefined), for which the IC50 entry in the data set with Hepatitis B virus (hepg2 2.2.15) is “Not Active”; in data set [1] it was 623 µM.

On to `COC(=O)C1=C(C)NC(c2ncc(F)cc2F)=N[C@H]1c1ccc(F)cc1Cl`, for which the IC50 in the data set on Hepatitis B virus (setting [3]) was found to be 0.78 µM; in data set [1] it was 567 µM.

In the case of `CC1(C)CC(=O)C2=C(C1)NC(c1cnccn1)=NC2c1ccc(F)cc1Cl` (centres undefined), the IC50 with Hepatitis B virus (setting [3]) was 14.2 µM; in data set [1] it was 773 µM. In addition, in data set [2], the selectivity ratio was found to be 54.5.

Turning to `CC1(C)CC(=O)C2=C(C1)NC(c1ncccc1F)=NC2c1ccc(F)cc1Cl` (centres undefined), the IC50 result in the data set on Hepatitis B virus (hepg2 2.2.15) was “Not Active”; in data set [1], 371 µM.

As for `O=C1CCCC2=C1C(c1ccccc1Cl)N=C(c1cccnc1)N2` (centres undefined), the IC50 result in the data set on Hepatitis B virus (hepg2 2.2.15) was “Not Active”; in data set [1], 1120 µM.

For `O=C1CCCC2=C1C(c1ccc(F)cc1Cl)N=C(c1ccncc1)N2` (centres undefined), the IC50 was 16.5 µM in the data set with Hepatitis B virus (setting [3]) and 142 µM in data set [1]. In addition, the selectivity ratio in data set [2] amounted to 8.6.

In the case of `CC1(C)CC(=O)C2=C(C1)NC(c1cccnc1)=NC2c1ccccc1` (centres undefined), the IC50 in the data set with Hepatitis B virus (setting [3]) worked out at 22.4 µM; in data set [1], 173 µM. Further, the selectivity ratio in data set [2] is 7.74.

For `O=C1CCCC2=C1C(c1ccccc1Cl)N=C(c1ccccn1)N2` (centres undefined), the results for the IC50 entry (with Hepatitis B virus (hepg2 2.2.15); in data set [1]) were “Not Active” and 589 µM, respectively.

Regarding `O=C1CCCC2=C1C(c1ccc(F)cc1Cl)N=C(c1ccccn1)N2` (centres undefined), the values for the IC50 (in the data set with Hepatitis B virus (setting [3]); in data set [1]) were 4.3 µM and 620 µM, respectively. The selectivity ratio in data set [2] came to 144.

Consider `O=C1CCCC2=C1C(c1ccc(F)cc1)N=C(c1cccnc1)N2` (centres undefined), for which the values for the half-maximal inhibitory concentration (IC50) result (in the data set with Hepatitis B virus (hepg2 2.2.15); in data set [1]) were “Not Active” and 280 µM, respectively.

Take `Nc1ccn([C@@H]2CS[C@H](CO)O2)c(=O)n1` [LAMIVUDINE]: the IC50 in the data set with Hepatitis B virus (setting [3]) came to 0.22 µM.
